One assay has as its system NCI-H1299. In words: Cytotoxicity in human NCI-H1299 cells assessed as reduction in cell viability incubated for 48 hrs by resazurin dye based assay. Format: functional. The conditions noted are these: NCI-H1299, 48 h. The essentials: (§1)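 Cells seeded at 2000/well, 24 h later exposed to serial dilutions (0.1% DMSO vehicle) in complete medium for 48 h; resazurin (2 mg/mL stock) then added for 16 h; fluorescence at 544 nm excitation/595 nm emission, proportional to living cells. Triplicate wells, repeated twice; IC50 from concentration-response.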

A further assay relates to A549. As to the kind of experiment: Cytotoxicity in human A549 cells assessed as reduction in cell viability incubated for 48 hrs by resazurin dye based assay. Format: functional. The note with it: A549, 48 h. A digest of the protocol: as §1
Background: Alamar Blue is a resazurin reagent that responds to reducing activity.

Another assay concerns HT-29. As to the kind of experiment: Cytotoxicity in human HT-29 cells assessed as reduction in cell viability incubated for 48 hrs by resazurin dye based assay. The assay is classed as functional. The note with it: HT-29, 48 h. The essentials: as §1
The test system of assay [1] is HCT-116. As to the kind of experiment: Induction of apoptosis in human HCT-116 cells assessed as increase in early apoptosis level at 40 uM incubated for 24 hrs by annexin-V/propidium iodide staining based flow cytometry relative to control. The assay is classed as functional, cell-based. A digest of the protocol:
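HCT116 cells were seeded at 6 × 10^4 cells/well and treated 24 h later in medium containing 0.1% DMSO, with DMSO alone as the control. Floating and trypsinized adherent cells were pooled and washed in binding buffer. They were stained with Annexin V/PI for 15 min at room temperature and read by flow cytometry. Early apoptotic cells were FITC+/PI−; late apoptotic cells were FITC+/PI+.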
On the technique in general: Flow cytometry measures light scatter and fluorescence of single cells or particles in a stream.

Assay [2] deals with HCT-116. In words: Induction of cell cycle arrest in human HCT-116 cells assessed as increase in G2/M cell population level at 20 uM incubated for 24 hrs by propidium iodide /RNase staining based flow cytometry relative to control. The assay is classed as functional. The essentials:
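HCT116 cells (6 × 10^4/well, six-well plates) treated after 24 h for 24 h (12.5 or 15 μM for one conjugate, 20 μM for others; 0.1% DMSO vehicle); floating and trypsinized cells fixed in 70% ethanol at 4 °C overnight, stained with PI/RNase 15 min at room temperature, DNA content by flow cytometry; phase distribution versus control.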

The test system of assay [3] is HCT-116. In words: Induction of apoptosis in human HCT-116 cells assessed as increase in late apoptosis level at 40 uM incubated for 48 hrs by annexin-V/propidium iodide staining based flow cytometry relative to control.
Assay [4] deals with HCT-116. In words: Cytotoxicity in human HCT-116 cells assessed as reduction in cell viability incubated for 48 hrs by resazurin dye based assay. Format: functional. The conditions noted are these: HCT-116, 48 h. A digest of the protocol: as §1
The subject of assay [5] is CHO. In words: Induction of GAG biosynthesis in CHO pgsA-745 cells assessed as increase in GlcN level at 10 uM incubated for 48 hrs by immunostaining based confocal microscopic analysis relative to control. Format: functional. The note with it: Cricetulus griseus.
Assay [6] is described as follows: Induction of GAG priming in CHO pgsA-745 cells assessed as increase in delta-UA-GalNAc6S level in from the cell culture media at 10 uM incubated for 24 hrs by LC-MS analysis relative to control. The assay is classed as functional. The conditions noted are these: Cricetulus griseus, time 48 hrs, in the assay text read “incubated for 48 hrs” for “incubated for 24 hrs”. A digest of the protocol: (§2)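 Disaccharide LC-MS: CHO pgsA-745 cells treated at 10 μM in 0.1% DMSO, GAGs purified from cells or medium, digested with 1 mU chondroitinase ABC (5 mM NH4Ac pH 7.0, 37 °C, 24 h); treated samples PMP-labelled, DMSO controls D5-PMP-labelled, mixed at equal cellular protein (1 mg), co-injected on C18 capillary LC, negative-ion MS; paired ion intensities compared.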

The nature of assay [7]: Induction of GAG priming in CHO pgsA-745 cells assessed as change in UA-GalNAc4S relative intensity level at 10 uM incubated for 24 hrs by LC-MS analysis (reference value: 1.01). The assay is classed as functional. The conditions noted are these: Cricetulus griseus, time 48 hrs, in the assay text read “incubated for 48 hrs” for “incubated for 24 hrs”. A digest of the protocol:
as §2

A short description of assay [8]: Induction of GAG priming in CHO pgsA-745 cells assessed as increase in delta-UA-GalNAc4S level in from the cell culture media at 10 uM incubated for 24 hrs by LC-MS analysis relative to control. The note with it: Cricetulus griseus, time 48 hrs, in the assay text read “48 hrs” for “24 hrs”. The assay is classed as functional. A digest of the protocol: as §2
Assay [9] can be described thus: Induction of GAG priming in CHO pgsA-745 cells assessed as change in UA-GalNAc6S relative intensity level at 10 uM incubated for 24 hrs by LC-MS analysis (reference value: 9.52). The assay is classed as functional. The conditions noted are these: Cricetulus griseus, time 48 hrs, in the assay text read “incubated for 48 hrs” for “incubated for 24 hrs”. The essentials: as §2

Assay [10] has as its system CHO. As to the kind of experiment: Induction of GAG priming in CHO pgsA-745 cells assessed as increase in FGF7/GAGs/FGFR2B ternary complex formation at 10 uM incubated for 24 hrs by confocal microscopy. The assay is classed as functional, cell-based. The conditions noted are these: Cricetulus griseus. A digest of the protocol:
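Ternary complex assay: CHO pgsA-745 cells on coverslips treated 10 μM with 0.1% DMSO for 24 h at 37 °C, fixed in 4% formaldehyde 15 min, then incubated sequentially with FGFR2B-Fc, FGF7 and Protein A-Alexa Fluor 647; bound receptor imaged by confocal microscopy at 665 nm […].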

Assay [11] in a line: Induction of GAG priming in CHO pgsA-745 cells assessed as change in UA-GalNAc relative intensity level at 10 uM incubated for 24 hrs by LC-MS analysis (reference value: 8.99). The assay is classed as functional, Cricetulus griseus. A digest of the protocol:
as §2

Assay [12] can be described thus: Induction of GAG priming in CHO pgsA-745 cells assessed as increase in non-sulfated delta-UA-GalNAc level in from the cell culture media at 10 uM incubated for 24 hrs by LC-MS analysis relative to control. Format: functional. The note with it: Cricetulus griseus, time 48 hrs, in the assay text read “incubated for 48 hrs” for “incubated for 24 hrs”. A digest of the protocol: as §2

Assay [13] relates to CHO. In words: Induction of GAG biosynthesis in CHO pgsA-745 cells assessed as increase in GalN level in culture media at 10 uM incubated for 48 hrs by immunostaining based confocal microscopic analysis relative to control. Format: functional, cell-based. The conditions noted are these: Cricetulus griseus.
For assay [14], the system named is CHO. As to the kind of experiment: Induction of GAG biosynthesis in CHO pgsA-745 cells assessed as increase in GalN level at 10 uM incubated for 48 hrs by immunostaining based confocal microscopic analysis relative to control. Format: functional. The note with it: Cricetulus griseus.
In assay [15] the test system is CHO. In words: Induction of GAG biosynthesis in CHO pgsA-745 cells assessed as increase in GlcN level in culture media at 10 uM incubated for 48 hrs by immunostaining based confocal microscopic analysis relative to control. The note with it: Cricetulus griseus. The assay is classed as functional, cell-based.

Broadly, the IC50 is the concentration that gives 50% inhibition.

Activity calls are given as the source filed them. No cut-off for these calls is given here.

Turning to `CC(=O)OC[C@H]1O[C@@H](n2[se]c3ccccc3c2=O)[C@H](OC(C)=O)[C@@H](OC(C)=O)[C@H]1OC(C)=O`, the concentration for half-maximal inhibition (IC50) came to 21.6 µM in the assay on NCI-H1299, 25.2 µM in the assay on A549, 19.3 µM in the assay on HT-29 and 17.8 µM in the assay with HCT-116 [4]. Further, the result in the assay on HCT-116 [1], with HCT-116 [2] and in the assay with HCT-116 [3] was Active.
Consider `CC(=O)OC[C@H]1O[C@@H](O[C@H]2[C@H](OC(C)=O)[C@@H](OC(C)=O)[C@H](n3[se]c4ccccc4c3=O)O[C@@H]2COC(C)=O)[C@H](OC(C)=O)[C@@H](OC(C)=O)[C@H]1OC(C)=O`, for which the half-maximal inhibitory concentration (IC50) in the assay on NCI-H1299 was 34 µM; in the assay with A549 it was 36.5 µM; in the assay with HT-29, 32.3 µM; in the assay on HCT-116 [4], 24.2 µM. For the same compound, the result with HCT-116 [1], in the assay with HCT-116 [2] and with HCT-116 [3] was Active.
Consider `O[C@@H]1[C@@H](O)[C@H](Oc2ccccc2)OC[C@H]1O`, for which the result with CHO [5], with CHO [13], with CHO [14] and with CHO [15] was Active. The “fold change (FC)” value in [6] is on record as 10.5; in assay [7], 100; in [8] it was “<=99”; in assay [9] it was 100; in [11], 100; in assay [12] it was 11. In addition, the outcome with CHO [10] was inactive.

For the origin of these results see ChEMBL document CHEMBL4715820, “Aglycone Ebselen and β-d-Xyloside Primed Glycosaminoglycans Co-contribute to Ebselen β-d-Xyloside-Induced Cytotoxicity” (J Med Chem, 2018).
